Measurements: ChEMBL document CHEMBL1145506, “Activation of inhibitors by sortase triggers irreversible modification of the active site” (J Biol Chem, 2007)
Active and inactive are the calls of the source. No cut-off for these calls is given here.

T1: Sortase A (Staphylococcus aureus) (UniProt Q9S446)
T1 sequence (whole entry): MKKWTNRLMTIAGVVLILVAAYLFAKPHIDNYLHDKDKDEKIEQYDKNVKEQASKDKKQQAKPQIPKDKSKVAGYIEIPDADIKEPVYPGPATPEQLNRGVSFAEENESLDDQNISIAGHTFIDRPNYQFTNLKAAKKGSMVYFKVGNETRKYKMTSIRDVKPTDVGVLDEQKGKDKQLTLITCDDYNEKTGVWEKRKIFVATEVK

T2: Papain (Carica papaya) (UniProt P00784)
T2 sequence (whole entry): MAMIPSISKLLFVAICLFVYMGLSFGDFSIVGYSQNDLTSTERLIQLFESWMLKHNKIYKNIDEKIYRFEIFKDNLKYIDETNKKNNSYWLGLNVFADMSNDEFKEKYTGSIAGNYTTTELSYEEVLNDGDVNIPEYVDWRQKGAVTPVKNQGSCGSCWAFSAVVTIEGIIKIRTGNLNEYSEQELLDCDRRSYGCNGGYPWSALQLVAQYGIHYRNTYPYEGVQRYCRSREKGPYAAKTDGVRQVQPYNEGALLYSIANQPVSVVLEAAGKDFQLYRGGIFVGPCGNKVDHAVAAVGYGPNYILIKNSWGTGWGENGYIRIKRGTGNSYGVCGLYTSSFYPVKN

T3: Sortase A (Staphylococcus aureus, UniProt Q9S446)
T3 sequence (Q9S446 whole entry): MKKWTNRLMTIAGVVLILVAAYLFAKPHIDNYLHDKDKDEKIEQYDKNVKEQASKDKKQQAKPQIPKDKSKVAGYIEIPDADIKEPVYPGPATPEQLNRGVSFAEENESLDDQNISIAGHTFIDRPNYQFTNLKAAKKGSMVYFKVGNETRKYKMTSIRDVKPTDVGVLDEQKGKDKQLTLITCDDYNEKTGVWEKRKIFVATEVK


Tests used:
[1] = target: T1, Sortase A (Staphylococcus aureus); assay: (§1) Inhibition of Staphylococcus aureus sortase A
[2] = Inhibition of Bacillus anthracis sortase B
Bacillus anthracis = assay: (§2) Inhibition of Bacillus anthracis sortase A; parameters: concentration or dose not given beside the values; conditions: concentration not given here
[3] = Inhibition of Bacillus anthracis sortase C
Papain (Carica papaya) = target: T2, Papain (Carica papaya); assay: Inhibition of Carica papaya papain; parameters: concentration or dose not given beside the values; conditions: concentration not given here
Sortase A = target: T3, Sortase A; assay: as §1
[4] = target: T1, Sortase A (Staphylococcus aureus); assay: Inhibition of Staphylococcus aureus sortase A at 10 ng
Summary of the method: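 Purified S. aureus SrtA (2 μM) preincubated with 10 ng compound in DMSO for 1 h at 25 °C. FRET substrate a-LPETG-d was then added to 2 μM in 5 mM CaCl2, 150 mM NaCl, 50 mM Tris-HCl pH 7.5, and incubated 24 h at 37 °C. Fluorescence read at ex 320/em 420 nm. Screened in duplicate; % inhibition = 100 − (well/plate positive-control mean ×100).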

[5] = as §2
[6] = substrate: CN(C)CCC(=O)c1ccc(Cl)c(Cl)c1; conditions: Staphylococcus aureus; 200 uM
[7] = substrate: CN(C)CCC(=O)c1cccs1; conditions: Staphylococcus aureus; 50 uM

| Molecule | inhibition (Bacillus anthracis) | inhibition (Papain (Carica papaya)) | inhibition [4] | other results |
| --- | --- | --- | --- | --- |
| C=CC(O)c1cccs1 (racemic) | – | – | – | Activity [1]: inactive |
| CN(C)CCC(=O)c1ccc(Cl)c(Cl)c1 | 90.4% | 49.3% | 89.6% | IC50 [2]: 14 µM; IC50 [3]: 20 µM; IC50 (Sortase A): 15 µM; Ki (Sortase A): 15.7 µM |
| O=C(CCNc1ccccc1)c1cccc([N+](=O)[O-])c1 | 87.3% | 34% | 66% | – |
| CN(C)CCC(=O)c1cccs1 | 90.7% | 19.1% | 54.8% | IC50 [2]: 34 µM; IC50 [5]: 4.8 µM; IC50 [3]: 15 µM; IC50 (Sortase A): 47 µM; Ki (Sortase A): 93.2 µM |
| O=C(CCN1CCOCC1)c1ccc(Cl)cc1 | 90.6% | 50.4% | 84.4% | – |
| CCOC(=O)N1CCN(CCC(=O)c2ccc(Br)cc2)CC1 | 90.7% | 48.5% | 80.2% | – |
| C=CC(=O)c1cccs1 | – | – | – | Ki (Sortase A): 69 µM |
| CN(C)CCC(=O)c1cccc([N+](=O)[O-])c1 | 90.2% | 47.2% | 54.3% | – |
| CC1CCCN(CCC(=O)c2ccc(Br)cc2)C1 (stereo not given) | 83.7% | 33.8% | 56.9% | – |
| O=C(CCN1CCOCC1)c1ccc(F)cc1 | 89.1% | 46.6% | 47.2% | – |
| CN(C)CCC(=O)c1ccc(S(C)(=O)=O)cc1 | 91.3% | 37.1% | 69.8% | – |
| Cc1ccc(C(=O)CCN2CCOCC2)cc1 | 88.9% | 31.2% | 56.9% | – |
| Sortase A (Staphylococcus aureus), Q9S446 (protein) MKKWTNRLMTIAGVVLILVAAYLFAKPHIDNYLHDKDKDEKIEQYDKNVKEQASKDKKQQAKPQIPKDKSKVAGYIEIPDADIKEPVYPGPATPEQLNRGVSFAEENESLDDQNISIAGHTFIDRPNYQFTNLKAAKKGSMVYFKVGNETRKYKMTSIRDVKPTDVGVLDEQKGKDKQLTLITCDDYNEKTGVWEKRKIFVATEVK | – | – | – | Km [6]: 5.91 µM; Vmax [6]: 58 s⁻¹; Km [7]: 5.8 µM; Vmax [7]: 88.8 s⁻¹ |
